Shown are actives, neighbours in structure and some others; about 2.3% of the full set was active somewhere.
SKN-1 inh: C. elegans SKN-1 inhibition. inhibition, % at 21.8 µM. 360,000 compounds, 0.49% hits. C. elegans VP596 Pgst-4::GFP/RFP ratio, acrylamide-induced, 24 h;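 active means interference check ratio from 0.5 to 1.5 plus GFP to RFP signal ratio inhibition reaching or exceeding a fixed threshold, cut at about 30% in these data, passing the limit was not always enough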
ATG4B inh: inhibitors of human ATG4B cysteine protease | ATG4B cleavage of LC3-PLA2, NBD-HPC fluorescence, 1 h | inhibition, % at 8.33 µM | 340,000 compounds, 0.51% hits | AID 504462; in the data active means inhibition above about 40%
Target sequence (Q9Y4P1 whole entry, looked up): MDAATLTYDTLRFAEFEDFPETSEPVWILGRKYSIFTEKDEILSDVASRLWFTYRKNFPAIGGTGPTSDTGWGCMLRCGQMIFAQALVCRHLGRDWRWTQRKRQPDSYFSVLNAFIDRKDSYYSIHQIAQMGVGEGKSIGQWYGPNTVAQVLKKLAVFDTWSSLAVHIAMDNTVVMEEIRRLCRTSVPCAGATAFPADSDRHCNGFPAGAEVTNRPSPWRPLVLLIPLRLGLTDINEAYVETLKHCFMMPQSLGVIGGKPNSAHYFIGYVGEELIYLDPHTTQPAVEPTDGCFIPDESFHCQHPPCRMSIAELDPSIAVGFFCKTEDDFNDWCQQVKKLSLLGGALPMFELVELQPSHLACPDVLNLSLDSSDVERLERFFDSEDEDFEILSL
MPTP inh: permeability transition pore inhibition. isolated mouse mitochondria, Ca2+ swelling absorbance, 30 min. AID 602449. 360,000 compounds, 1.4% hits. inhibition, % at 10 µM;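 active means inhibition of 50% or more, scaled per plate between neutral and stimulator controls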
MT1-MMP act inh: blocks activation of human MT1-MMP. P50281. HT1080 RFP-PRO-GFP cells, GFP/RFP ratio fluorescence, overnight; percent of plate control window, DMSO zero. GFP/RFP ratio change, % at 20 µM. 360,000 compounds, 0.061% hits;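 active means GFP/RFP ratio change of at least 30% with cell ATP level not reduced by more than half and red fluorescence within 50% of control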
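Assay system – RFP-PRO-GFP reporter HT1080 cells · Compound dosing – single dose of 20 µM compound, 1% DMSO final · Incubation – overnight compound exposure at 37 °C · Measure – GFP/RFP fluorescence ratio · Benchmarks – DMSO wells and RFP-L50D-GFP cells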
MPTP counter: mitochondrial membrane potential, counter-screen | shares compounds with MPTP inh | isolated mitochondria, Rhodamine 123 fluorescence | inhibition, % at 10 µM | 5,000 compounds, 78% hits | AID 624504; in the data active means inhibition above about 22%
MPTP swell DR: MPTP inhibition, dose response swelling confirmation. shares compounds with MPTP inh. isolated mitochondria swelling, absorbance. IC50, µM. 780 compounds, 58% hits. AID 651561; in the data active means IC50 below about 20 µM
MPTP counter DR: counter-screen for mitochondrial permeability transition pore inhibitors, dose response | shares compounds with MPTP inh | isolated mitochondria counterscreen, fluorescence read-out | IC50, µM | 780 compounds, 49% hits; in the data active means IC50 below about 80 µM
Large screens that a line does not name were inactive (follow-up assays come after a bar, where shown).

O=C(O)Cn1c2c(c3ccccc31)CSc1ccc(Cl)cc1-2	none
O=C(N/N=C/c1cc(Cl)cc([N+](=O)[O-])c1O)NC12CC3CC(CC(C3)C1)C2	MPTP inh 83.9 | MPTP counter inactive
N#Cc1c(NC(=O)c2ccccc2Cl)n(Cc2ccccc2)c2nc3ccccc3nc12	ATG4B inh 52, MPTP inh 51 | MPTP counter 51
CCCCOc1ccc(Br)cc1/C(C)=N/NC1=NCCN1	MPTP inh 67 | MPTP counter 92
Cc1noc(C)c1S(=O)(=O)N(C)C[C@@H]1OCc2cnnn2CCCC(=O)N([C@@H](C)CO)C[C@H]1C	none (no result: ATG4B inh)
O=C(c1cccc(S(=O)(=O)N2CCN(c3ccccc3)CC2)c1)N1CCCC(C(F)(F)F)C1 (stereo unspecified)	MPTP inh 68 | MPTP counter 71
O=[N+]([O-])c1ccc2[nH]c(=S)[nH]c2c1	none (no result: MT1-MMP act inh)
CCOC(=O)C1CCN(S(=O)(=O)c2cc3c(cc2C)NC(=O)CO3)CC1	none
COc1ccccc1C(=O)NNC(=S)NC(=O)c1sc2ccccc2c1Cl	MPTP inh 97.8 | MPTP counter inactive
O=[N+]([O-])c1ccccc1Nc1c2ccccc2nc2ccccc12	none
COc1ccc(OC)c(CN2C(=O)CSCC2(C)C(=O)NCc2ccccc2)c1 (stereo unspecified)	none (no result: ATG4B inh)
C#CCOCCOCCOCCNc1nc(N2CCN(C(=O)[C@H](CCCN=C(N)N)n3cc(C(N)[C@@H](C)CC)nn3)CC2)nc(N2CCN(C(=O)[C@H](CCCCN)n3cc([C@@H](N)[C@H](C)CC)nn3)CC2)n1 (stereo partly specified)	MPTP inh 101 | MPTP counter inactive | MPTP swell DR 1.5 | MPTP counter DR inactive
CCCCc1nc2cc(C(=O)N3CCC(OC)CC3)ccc2o1	none
CCOc1ccc(NS(=O)(=O)c2ccc(C(=O)NCC(c3ccc(OC)cc3)N3CCCC3)cc2)cc1 (stereo unspecified)	MPTP inh 85 | MPTP counter inactive | MPTP swell DR 9 | MPTP counter DR inactive
O=C(O)c1cccc(CSc2nc(-c3ccccc3)cc(C(F)(F)F)n2)c1	none
CCN(CC)C(=O)CSc1nnc(COc2ccccc2)n1N	none
CCOC(=O)c1ccc(NC(=O)CCc2nc(-c3ccccc3Cl)no2)cc1	MPTP inh 89 | MPTP counter 76
CCCc1cc(=O)[nH]c(SCc2ccc(Cl)cc2)n1	none
Cc1ccc(Oc2ccc(-c3nc(N)nc(N)n3)cc2)cc1C	none
COc1ccccc1C(=O)NC(=S)NNC(=O)c1sc2ccccc2c1Cl	MPTP inh 95.1 | MPTP counter inactive
CCCCn1c(N)c(-c2nc3ccccc3s2)c2c([N+](=O)[O-])nn(C)c(=O)c21	MPTP inh 97 | MPTP counter inactive | MPTP swell DR 12 | MPTP counter DR 6.2
CN(C)S(=O)(=O)c1cccc(NC(=S)Nc2cc(Cl)cc(Cl)c2)c1	MPTP inh 88.5 | MPTP counter 93.5
COc1ccc(NC(=S)NC(NC(=O)c2cccc3ccccc23)C(Cl)(Cl)Cl)c([N+](=O)[O-])c1 (stereo unspecified)	MPTP inh 70 | MPTP counter 55
CCCCn1c(NC(=O)c2ccccc2Cl)c(C#N)c2nc3ccccc3nc21	MPTP inh 96 | MPTP counter 70
Cc1ccc(S(=O)(=O)N/N=C/c2cccc([N+](=O)[O-])c2)cc1	none
CC(C)(C)c1nnc(NC(=O)CCC2CCCCC2)s1	none (no result: ATG4B inh)
CN1CCc2c(sc(NC(=O)c3ccc(C(=O)c4ccccc4)cc3)c2C(N)=O)C1	none
Cc1ccc(CNC(=O)Cn2cnc(C(=O)Nc3ccc(C)c(C)c3)n2)o1	none
FC(F)(F)c1nc(N2CCCC2)ncc1-c1nnnn1-c1ccccc1	MPTP inh 73 | MPTP counter 65
Cc1oc(-c2ccccc2Cl)nc1CS(=O)CC(=O)NCc1ccco1 (stereo unspecified)	none
CCCN1C(=O)/C(=C/c2c(NCCCOCC)nc3c(C)cccn3c2=O)SC1=S	none
COC(=O)CSc1nc2ccc(C)cc2cc1C#N	none
OCCNCc1cc(Br)ccc1OCc1ccc(Cl)cc1Cl	MPTP inh 82 | MPTP counter 20
CCN(CCO)c1ccc(NC(=S)Nc2cccc(S(=O)(=O)N(C)C)c2)cc1	none
O=C(NCc1ccncc1)c1ccc(Oc2ccccc2)cc1	MPTP inh 76 | MPTP counter 39
COc1cccc(C(=O)NNC2=C(C(=O)C(F)(F)F)CCC2)c1	MPTP inh 63 | MPTP counter 45
Cc1cccc(NS(=O)(=O)c2ccc(C3CCCCC3)cc2)c1	MPTP inh 90.2 | MPTP counter 92.8
Brc1ccccc1-n1nnc(-c2cccnc2)n1	none
COc1ccccc1-c1nc(S(=O)(=O)c2ccccc2)c(N2CCCCC2)o1	none
CC(C)N=c1scc(-c2cccs2)n1/N=C/c1ccc(O)c(O)c1O	MPTP inh 95.0 | MPTP counter 50.1
CCOc1ccc(CN(C)C(=O)c2ccc(S(=O)(=O)N(C)c3ccccc3OC)cc2)cc1	none
Cc1nn(-c2ccccc2)c(Cl)c1/C=N/NC(=O)c1ccccc1NS(=O)(=O)c1cccs1	MPTP inh 88.2 | MPTP counter 66.0
N#Cc1c(Cl)cccc1Oc1ccc(S(=O)(=O)Nc2ccccc2)cc1	none
O=C(Nc1cccc(Cl)c1)Nc1cc(S(=O)(=O)N2CCOCC2)ccc1N1CCCC1	MPTP inh 87 | MPTP counter 75
O=[N+]([O-])c1ccc(NN=Cc2cccc([N+](=O)[O-])c2)cc1	SKN-1 inh 38, MPTP inh 92 | MPTP counter 65
CN(C)S(=O)(=O)c1cccc(NC(=S)NCc2ccco2)c1	none
O=C(Nc1ccc([N+](=O)[O-])cc1)Nc1ccc2c(c1)OCCO2	MPTP inh 95 | MPTP counter 90
CCc1ccccc1NCC(=O)Nc1ccc(Cl)c(C(F)(F)F)c1	MPTP inh 69 | MPTP counter 86
O=[N+]([O-])c1ccc(N/N=C/c2cccc(O)c2O)cc1	none
CN(C)c1ccc(/C=C/c2cc[n+](C)cc2)cc1	none
CCOC(=O)C1(CCOc2ccccc2)CCN(Cc2cccc(OC)c2OC)CC1	MPTP inh 75 | MPTP counter 33
Cc1cccc(/C=N/c2sc3c(c2C(=O)OC(C)(C)C)CCN(C)C3)c1O	MPTP inh 56 | MPTP counter inactive | MPTP swell DR 8.9 | MPTP counter DR 67
CCOC(=O)C1=C(C)N=C2c3ccccc3C(=O)C2C1c1ccc(Cl)cc1 (stereo unspecified)	MPTP inh 66 | MPTP counter 45

Bioassay records (PubChem)
